{"source": "paper PMC3288656", "about": "(Biochemical pharmacology, 2012)", "key": {"CB1Rs [1]": {"molecular_target": "T1, CB1Rs (Mus musculus, UniProt P47746)", "T1 sequence (P47746 whole entry)": "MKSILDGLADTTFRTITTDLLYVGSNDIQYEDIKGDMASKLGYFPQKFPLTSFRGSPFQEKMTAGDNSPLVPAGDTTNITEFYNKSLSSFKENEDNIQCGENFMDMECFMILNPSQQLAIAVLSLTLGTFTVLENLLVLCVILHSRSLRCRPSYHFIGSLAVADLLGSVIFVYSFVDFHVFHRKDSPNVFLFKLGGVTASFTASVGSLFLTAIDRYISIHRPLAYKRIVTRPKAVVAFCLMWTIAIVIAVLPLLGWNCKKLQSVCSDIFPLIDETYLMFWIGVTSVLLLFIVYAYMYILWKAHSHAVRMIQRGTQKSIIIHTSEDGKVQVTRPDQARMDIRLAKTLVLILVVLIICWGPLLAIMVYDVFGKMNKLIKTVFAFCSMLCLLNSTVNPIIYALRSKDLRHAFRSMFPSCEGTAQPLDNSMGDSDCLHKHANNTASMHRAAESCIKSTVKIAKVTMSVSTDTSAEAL", "assay": "[35S]GTPγS binding assay", "assay_type": "biochemical", "conditions": "for [35S]GTPγS Binding Emax: concentration-effect curves, mouse brain homogenates, n=3–4; for intrinsic activity at CB1Rs: conclusion from [35S]GTPγS binding data"}, "catalepsy": {"system": "catalepsy", "assay": "Cannabinoid tetrad: catalepsy, horizontal bar test", "assay_type": "in vivo, NIH Swiss mice", "outline": "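Catalepsy was measured as time on a horizontal bar in male NIH Swiss mice (groups of 5 or 6, drug-naïve). Dosing was i.p. in 1:1:18 ethanol:emulphor:saline (10 mL/kg). The steel bar was 0.5 cm in diameter and sat 4.0 cm above a platform. Forelimbs went on the bar and hindlimbs on the platform in a rearing posture. Timing ran until both paws left the bar, maximum 30 s. Single trial per time point at 0, 10, 30 and 60 min.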"}, "analgesia (tail flick)": {"system": "analgesia (tail flick)", "assay": "Cannabinoid tetrad: analgesia, tail-flick latency", "assay_type": "in vivo, NIH Swiss mice", "outline": "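Male NIH Swiss mice (~25–30 g, drug-naïve, groups of 5 or 6) received i.p. test compound in ethanol:emulphor:saline 1:1:18 at 10 mL/kg. Radiant-heat tail flick used sensitivity 150 and light intensity 369, calibrated so untreated mice respond in 2–4 s, with a 10 s cutoff. The photobeam break stopped the timer. One trial per mouse at 0, 10, 30 and 60 min post-dose.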"}, "[2]": {"system": "core body temperature (hypothermia)", "assay": "Cannabinoid tetrad: core body temperature by biotelemetry", "assay_type": "in vivo, NIH Swiss mice", "conditions": "for minimum core body temperature recorded / time to maximal core body temperature reduction (Tmax): 10 mg/kg, i.p."}, "locomotor activity": {"system": "locomotor activity", "assay": "Cannabinoid tetrad: locomotor activity by biotelemetry", "assay_type": "in vivo, NIH Swiss mice", "conditions": "for locomotor activity: mice", "outline": "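Abdominal biotelemetry probes were implanted in male NIH Swiss mice under ketamine 100 mg/kg plus xylazine 10 mg/kg i.p., with at least 7 days recovery. Mice were housed singly, acclimated at least 2 h, and gave at least 1 h of baseline. They were then dosed i.p. in 1:1:18 ethanol:emulphor:saline (10 mL/kg) and moved to a fresh-bedding cage. Activity was logged every 5 min for at least 10 h. Groups of 5 or 6.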"}, "CB1Rs [3]": {"molecular_target": "T1, CB1Rs", "assay": "Competition receptor binding with [3H]CP-55,940 in mouse brain homogenates"}, "[4]": {"conditions": "drug 10 μM (receptor-saturating)"}, "[5]": {"conditions": "JWH-018 3 mg/kg i.p. alone, mice"}, "[6]": {"conditions": "M4 10 mg/kg i.p. + JWH-018 3 mg/kg i.p. vs JWH-018 alone"}, "[7]": {"conditions": "drug 1 μM co-incubated with CB1R antagonist O-2050 1 μM"}, "[8]": {"conditions": "10 mg/kg, i.p., relative to vehicle"}}, "note": "Several values for one entry are separate records, joined by “and”; a condition that tells them apart may be missing. Equal values may be shown once. Marks after values point to notes of the source that are not given here.", "data": [{"smiles": "CCCCCCC(C)(C)c1ccc([C@@H]2C[C@H](O)CC[C@H]2CCCO)c(O)c1", "note": "[CP-55,940, reference compound]", "values": [{"measurement": "[35S]GTPγS Binding Emax", "setting": "CB1Rs [1]", "result": "0.26 ± 0.01 ^a pmole/mg"}, {"measurement": "intrinsic activity at CB1Rs", "setting": "CB1Rs [1]", "result": "full CB1R agonists"}, {"measurement": "[35S]GTPγS Binding", "setting": "CB1Rs [1]; drug 100 nM", "result": "0.20 ± 0.04", "unit": "pmol/mg"}, {"measurement": "[35S]GTPγS Binding + O-2050 (1 μM)", "setting": "CB1Rs [1]; drug 100 nM co-incubated with CB1R antagonist O-2050 1 μM", "result": "0.06 ± 0.03", "unit": "pmol/mg"}, {"measurement": "[35S]GTPγS Binding", "setting": "CB1Rs [1]; [4]", "result": "0.32 ± 0.02 pmole/mg and 0.32 ± 0.02 ^c, pmole/mg"}]}, {"smiles": "CCCCCn1cc(C(=O)c2cccc3ccccc23)c2ccccc21", "note": "[JWH-018, reference compound]", "values": [{"measurement": "catalepsy", "setting": "catalepsy; [5]", "result": "catalepsy"}, {"measurement": "EC50", "setting": "CB1Rs [1]; read-out: EC50 for G-protein activation, JWH-018 alone", "result": 0.008, "unit": "µM"}, {"measurement": "analgesia (tail flick assay)", "setting": "analgesia (tail flick); [5]", "result": "robust analgesia"}, {"measurement": "maximal decrease in core body temperature to", "setting": "[2]; [5]", "result": "30.28 +/− 0.71 °C"}, {"measurement": "locomotor activity", "setting": "locomotor activity; JWH-018 3 mg/kg i.p. alone", "result": "locomotor suppression"}]}, {"smiles": "CCCCn1cc(C(=O)c2cccc3ccccc23)c2cccc(O)c21", "note": "[M4]", "values": [{"measurement": "antagonism of JWH-018-induced catalepsy", "setting": "catalepsy; [6]", "result": "no difference"}, {"measurement": "antagonism of CB1R agonists and inverse agonists in [35S]GTPγS binding", "setting": "CB1Rs [1]; M4 10 μM with 100 nM CP, 1 μM JWH-018, 500 nM JWH-073, 10 μM Rimonabant or AM251", "result": "significantly antagonized"}, {"measurement": "Schild plot slope", "setting": "CB1Rs [1]; M4 against JWH-018", "result": 0.97}, {"measurement": "effect on basal [35S]GTPγS binding", "setting": "CB1Rs [1]; M4 alone, 0.1 nM to 10 μM", "result": "neither significantly increased"}, {"measurement": "intrinsic activity at CB1Rs", "setting": "CB1Rs [1]", "result": "lacks significant intrinsic activity"}, {"measurement": "antagonism of JWH-018-induced analgesia", "setting": "analgesia (tail flick); [6]", "result": "no difference"}, {"measurement": "JWH-018-induced hypothermia, area under the curve 0–500 minutes", "setting": "[2]; M4 10 mg/kg i.p. + JWH-018 3 mg/kg i.p. vs JWH-018 alone, n=5", "result": "significantly attenuated hypothermia"}, {"measurement": "change in body temperature", "setting": "[2]; M4 10 mg/kg i.p. alone, mice", "result": "no significant change in body temperature"}, {"measurement": "core body temperature minimum, JWH-018-induced hypothermia with M4", "setting": "[2]; M4 10 mg/kg i.p. co-administered with JWH-018 3 mg/kg i.p., mice", "result": "33.09 +/− 0.70 °C"}, {"measurement": "antagonism of JWH-018-induced locomotor suppression", "setting": "locomotor activity; [6]", "result": "no difference"}]}, {"smiles": "O=C(O)CCCn1cc(C(=O)c2cccc3ccccc23)c2ccccc21", "note": "[M6, 4-(3-(1-naphthoyl)-1H-indole-1-yl)-1-butanoic acid]", "values": [{"measurement": "displacement of [3H]CP-55,940 specific binding", "setting": "CB1Rs [3]; concentrations as high as 10 μM, n=3", "result": "less than 10%"}]}, {"smiles": "CCCCn1cc(C(=O)c2cccc3ccccc23)c2ccc(O)cc21", "note": "[M3]", "values": [{"measurement": "intrinsic activity at CB1Rs", "setting": "CB1Rs [1]", "result": "partial agonist activity"}, {"measurement": "[35S]GTPγS Binding", "setting": "CB1Rs [1]; drug 1 μM", "result": "0.04 ± 0.00", "unit": "pmol/mg"}, {"measurement": "[35S]GTPγS Binding + O-2050 (1 μM)", "setting": "CB1Rs [1]; [7]", "result": "0.02 ± 0.01", "unit": "pmol/mg"}, {"measurement": "[35S]GTPγS Binding", "setting": "CB1Rs [1]; [4]", "result": "0.11 ± 0.02 pmole/mg and 0.11 ± 0.02 ^a, ^b pmole/mg"}, {"measurement": "Ki", "setting": "CB1Rs [3]; read-out: CB1R affinity (Ki), displacement of [3H]CP-55,940, mouse brain homogenates, n=4", "result": "1.28 ± 0.47", "unit": "µM"}]}, {"smiles": "CCCCn1cc(C(=O)c2cccc3ccccc23)c2ccccc21", "note": "[JWH-073, (1-butyl-1H-indole-3-yl)-1-naphthalenyl-methanone, reference compound]", "values": [{"measurement": "[35S]GTPγS Binding Emax", "setting": "CB1Rs [1]", "result": "0.27 ± 0.01 ^a pmole/mg"}, {"measurement": "intrinsic activity at CB1Rs", "setting": "CB1Rs [1]", "result": "full CB1R agonists"}, {"measurement": "[35S]GTPγS Binding", "setting": "CB1Rs [1]; drug 1 μM", "result": "0.27 ± 0.04", "unit": "pmol/mg"}, {"measurement": "[35S]GTPγS Binding + O-2050 (1 μM)", "setting": "CB1Rs [1]; [7]", "result": "0.07 ± 0.02", "unit": "pmol/mg"}, {"measurement": "[35S]GTPγS Binding", "setting": "CB1Rs [1]; [4]", "result": "0.28 ± 0.03 pmole/mg and 0.28 ± 0.03 ^c pmole/mg"}, {"measurement": "minimum core body temperature recorded", "setting": "[2]; mice", "result": "29.74 ± 1.44", "unit": "°C"}, {"measurement": "time to maximal core body temperature reduction (Tmax)", "setting": "[2]; mice", "result": "54.17 ± 5.23", "unit": "min"}, {"measurement": "locomotor activity", "setting": "locomotor activity; [8]", "result": "locomotor suppression"}]}, {"smiles": "O=C(c1cccc2ccccc12)c1cn(CCCCO)c2ccccc12", "note": "[M5, 1-(4-hydroxybutyl-1H-indole-3-yl)(naphthalen-1-yl)-methanone]", "values": [{"measurement": "intrinsic activity at CB1Rs", "setting": "CB1Rs [1]", "result": "partial agonist activity"}, {"measurement": "[35S]GTPγS Binding", "setting": "CB1Rs [1]; drug 1 μM", "result": "0.12 ± 0.00", "unit": "pmol/mg"}, {"measurement": "[35S]GTPγS Binding + O-2050 (1 μM)", "setting": "CB1Rs [1]; [7]", "result": "0.05 ± 0.01", "unit": "pmol/mg"}, {"measurement": "[35S]GTPγS Binding", "setting": "CB1Rs [1]; [4]", "result": "0.16 ± 0.02 pmole/mg and 0.16 ± 0.02 ^a pmole/mg"}]}, {"smiles": "CCCCn1cc(C(=O)c2cccc3ccccc23)c2c(O)cccc21", "note": "[M1]", "values": [{"measurement": "[35S]GTPγS Binding Emax", "setting": "CB1Rs [1]", "result": "0.14 ± 0.01 ^b pmole/mg"}, {"measurement": "intrinsic activity at CB1Rs", "setting": "CB1Rs [1]", "result": "partial agonist activity"}, {"measurement": "[35S]GTPγS Binding", "setting": "CB1Rs [1]; drug 1 μM", "result": "0.17 ± 0.01", "unit": "pmol/mg"}, {"measurement": "[35S]GTPγS Binding + O-2050 (1 μM)", "setting": "CB1Rs [1]; [7]", "result": "0.07 ± 0.01", "unit": "pmol/mg"}, {"measurement": "[35S]GTPγS Binding", "setting": "CB1Rs [1]; [4]", "result": "0.14 ± 0.01 pmole/mg and 0.14 ± 0.01 ^a pmole/mg"}, {"measurement": "minimum core body temperature recorded", "setting": "[2]; mice", "result": "30.32 ± 0.66", "unit": "°C"}, {"measurement": "time to maximal core body temperature reduction (Tmax)", "setting": "[2]; mice", "result": "58.00 ± 4.64", "unit": "min"}, {"measurement": "locomotor activity", "setting": "locomotor activity; [8]", "result": "reduction of locomotor activity similar to that observed with administration of JWH-073"}]}]}
